# Bioassay records (PubChem BioAssay)
# Rpn11 inh = Rpn11 (human) deubiquitinase inhibition | O00487 | human 26S proteasome, Ub4-pepOG fluorescence polarization; 20S core pre-blocked with epoxomicin | inhibition, % at 20 µM | 0.59% of 360,000 active;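 active = inhibition at 20 µM, scaled to each plate's controls, above about 33%, limit read from the data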
# Target sequence (O00487 whole entry, looked up): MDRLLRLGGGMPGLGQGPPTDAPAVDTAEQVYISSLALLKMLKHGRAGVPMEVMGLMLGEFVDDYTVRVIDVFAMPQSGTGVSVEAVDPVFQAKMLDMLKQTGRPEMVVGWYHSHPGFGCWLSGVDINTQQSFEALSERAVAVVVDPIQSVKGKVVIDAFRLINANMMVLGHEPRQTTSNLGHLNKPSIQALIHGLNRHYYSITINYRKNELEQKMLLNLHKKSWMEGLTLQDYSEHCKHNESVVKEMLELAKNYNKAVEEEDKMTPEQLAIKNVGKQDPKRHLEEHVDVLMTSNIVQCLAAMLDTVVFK
# PREPL inh = human PREPL enzyme inhibition; Q4J6C6; recombinant PREPL, fluorescence polarization activity-based probe; inhibition, % at 5.96 µM; 0.68% of 320,000 active; AID 2751; in the data active = inhibition above about 43%;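 also: 0% = enzyme with DMSO and 100% = wells lacking enzyme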
# Neddylation inh = blocks human cullin neddylation; P61081+Q13564; TR-FRET cullin neddylation, biochemical; inhibition, % at 25 µM; 0.58% of 360,000 active; in the data active = inhibition above about 36%
# CSN inh = blocks human CSN-mediated cullin deneddylation; AID 651999; Q92905; inhibition, % at 12.5 µM; 0.38% of 360,000 active; Purified CSN, SCF-Nedd8-OG deneddylation, fluorescence polarization;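 active = pattern-corrected inhibition above about 35%, with an unprinted fluorescence ratio check between 0.5 and 1.5, limit read from the data, passing the limit was not always enough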;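 also: 0% = enzyme with substrate and 100% = substrate without enzyme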
# Target sequence (Q92905 whole entry, looked up, one chain of several): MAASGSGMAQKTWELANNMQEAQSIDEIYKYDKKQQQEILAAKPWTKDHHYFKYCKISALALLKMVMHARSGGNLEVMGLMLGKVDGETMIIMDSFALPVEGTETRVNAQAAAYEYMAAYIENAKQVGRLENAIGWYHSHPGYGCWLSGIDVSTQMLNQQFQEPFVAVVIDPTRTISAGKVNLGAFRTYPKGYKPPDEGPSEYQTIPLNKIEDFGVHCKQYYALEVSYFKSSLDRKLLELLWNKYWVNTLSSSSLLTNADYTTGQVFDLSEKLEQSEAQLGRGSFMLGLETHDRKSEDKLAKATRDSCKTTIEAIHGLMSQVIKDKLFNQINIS
#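 Detection – fluorescence polarization · System – HEK293T-derived human Csn5 enzyme · Controls – substrate-only high control, full reaction low control · Timing – 90 min, room temperature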
# TbMetRS inhib = blocks T. brucei methionyl-tRNA synthetase activity; 0.4% of 360,000 active; inhibition, % at 11.9 µM; purified T. brucei MetRS, ATP depletion, Kinase-Glo luminescence;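 active = inhibition above a per-plate cutoff of the control wells' mean inhibition plus 3 SD, cut at about 5.5% in these data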;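 also: 0% = DMSO wells median and 100% = median of wells with control inhibitor compound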
#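 assay system = parasite MetRS enzyme | timing = 15 min preincubation, 2 h reaction, all 25 °C | evaluation = percent inhibition relative to median high and low control wells | medium = HEPES buffer containing pyrophosphatase, BSA, spermine, DTT | compound = single dose, 11.9 µM final nominal, 0.9% final DMSO | detection = Kinase-Glo luminescence, ATP depletion format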
# HNF4A DNA FP = change in binding of human HNF4 alpha to DNA; P41235; 0.3% of 360,000 active; activity change, % at 10 µM; HNF4a-FITC DNA binding, fluorescence polarization, 1 h; AID 1224865; in the data active = activity change above about 30%, passing the limit was not always enough
# * = called active by the depositor; i = inactive; . = not tested or not shown. Compounds with a hit are over-represented: about 2.4% of the library has one in this group of screens.
SMILES,Rpn11 inh,PREPL inh,Neddylation inh,CSN inh,TbMetRS inhib,HNF4A DNA FP
Oc1c(CN2CCc3ccccc3C2)cc(Cl)c2cccnc12,38.8*,39.9,28.7,-1.7,0.4,-1.6
Nc1nc(-c2ccc(S(=O)(=O)N3CCCCC3)cc2)cs1,0.6,13.4,44.5*,1.3,-0.3,2.2
NC(=O)c1c(NC(=O)c2ccccc2)sc2c1CCN(Cc1ccccc1)C2,.,-0.4,20.6,46.3*,-0.6,66.5
CC(C)C[C@@H](CNCC(=O)[C@H](Cc1c[nH]c2ccccc12)NC(=O)c1[nH]cnc1C(=O)N[C@@H](C)CN)NC(=O)c1nc[nH]c1C(=O)N[C@@H](CC(=O)O)C(=O)O,-3.8,.,4.5,-2.7,10.9*,2.5
COc1ccc(C(c2c(NC(=O)c3ccco3)sc(C)c2C)N2CCOCC2)cc1 (centres undefined),1.2,.,44.7*,-1.4,-0.4,-2.9
NC(=O)c1c(NC(=O)c2c(F)cccc2F)sc2c1CCN(Cc1ccccc1)C2,30.1,15.4,.,12.6,0.2,5.6
CC(=O)OCC(C)n1[nH]c2ccccc2c1=O (centres undefined),-9.9,.,17.0,-2.9,-0.8,2.1
COc1ccc(-c2ccc3c(N)c(C(=O)NC(C)C)sc3n2)cc1OC,1.8,8.9,39.0*,-3.4,0.3,1.4
CC1(Cc2cccc(C#N)c2)C(=O)Nc2c(Cl)cccc21 (centres undefined),-0.1,.,4.0,-1.6,-0.3,-1.1
COC(=O)CCCC1=CC2=CC(=O)C(C)(OC(=O)C3CCCC3)C(=O)C2=CO1 (centres undefined),.,6.1,.,.,.,.
Nc1[nH]c(=O)nc(Nc2ccccc2)c1N=O,3.1,-2.9,-21.4,0.6,0.5,-0.7
COCCNC(=O)CCc1nnc(Cc2ccc(-c3ccccc3)cc2)o1,-1.5,8.3,-2.9,114.9*,-0.9,-0.1
O=C(Nc1ccccn1)c1ccc(Br)s1,0.3,1.9,-80.6,-3.0,-0.6,3.9
O=C1C(=O)N(c2ccccn2)C(c2cccc(F)c2)/C1=C(/O)c1ccccc1 (centres undefined),-3.8,0.7,3.2,-1.4,-0.5,3.8
COc1ccc(/C(O)=C2/C(=O)C(=O)N(CCCN3CCOCC3)C2c2ccc(Cl)cc2)cc1 (centres undefined),1.2,.,-55.9,-3.6,-0.3,0.3
Cc1cccc(NS(=O)(=O)c2ccc(NC(=O)N3CCCCC3)cc2)c1,-10.3,1.6,-1.5,42.8*,-0.4,0.4
CCc1ccc(-c2ccc3nnc(SCC(=O)NCC4CCCO4)n3n2)cc1 (centres undefined),1.0,16.4,58.5*,6.3,-0.2,0.4
COc1ccc(NC(=O)CSc2nnnn2C2CCCC2)cc1S(=O)(=O)N1CCOCC1,3.4,.,5.6,1.9,-0.1,0.9
O=C(Cc1ccccn1)c1ccc(F)cc1,-6.5,5.5,-24.4,0.0,-0.3,1.4
O=C(Cc1cc(=O)oc2cc(O)ccc12)NC(Cc1ccc(Cl)cc1)C(=O)O (centres undefined),-5.4,9.4,38.6,-0.8,0.8,5.0
Nc1c2c(nc3ccccc13)CCC2,-2.2,8.2,-4.8,-0.5,0.0,34.9*
Nc1nc(CN2CCc3ccccc3C2)nc(Nc2ccccc2)n1,7.7,24.1,7.7,-1.6,-1.2,5.2
O=[N+]([O-])c1ccc2nc(SCc3cn4cccnc4n3)[nH]c2c1,-2.7,4.9,-37.5,-5.5,0.8,4.7
COc1cc(OC)cc(C(=O)NC(=S)NNC(=O)[C@H]2C[C@@H]2c2ccccc2)c1,18.1,-1.7,57.8*,0.8,0.3,-3.4
c1ccc(CCC2Cc3ccccc3N2)cc1 (centres undefined),-15.3,18.0,-16.2,-4.6,-0.1,3.8
SMILES,Rpn11 inh,PREPL inh,Neddylation inh,CSN inh,TbMetRS inhib,HNF4A DNA FP
Cc1ccnc2nc(C(=O)OCC(=O)c3ccc(NC(=O)CC(C)C)cc3)nn12,10.3,2.5,-43.0,0.9,-0.2,3.5
COc1cc(NC(=O)COc2ccccc2C)ccc1NC(=O)c1ccco1,11.6,25.2,45.7*,7.5,-0.7,-0.5
COc1cc(NC(=O)[C@@H]2CCCN(S(=O)(=O)c3cccc4cccnc34)C2)cc(OC)c1OC,-5.1,6.6,-22.4,0.3,-0.1,-0.2
Cc1cc(Br)c(OCc2ccc(C(=O)N/N=C/c3ccc[nH]3)cc2)c(Br)c1,-5.0,15.5,41.0*,8.6,-0.1,2.1
Cn1nc(C(F)(F)F)cc1-c1ccc(/C=C(\C#N)C(=O)c2ccccc2)s1,.,-5.0,-0.3,67.7*,-0.3,0.9
N#Cc1ccc(-c2nc3c4ccccc4ccn3c2Cc2cccc(Cl)c2)cc1,22.9,.,23.5,3.3,-0.1,2.7
O=C(OCc1cc(=O)n2c(n1)sc1ccccc12)c1ccc2c(=O)n3c(nc2c1)CCC3,8.0,-23.4,22.6,36.1*,0.2,-38.6
CCCCCCCCCCCCCCCC[n+]1ccccc1,80.8*,.,3.4,3.8,-1.4,7.8
O=C(Nc1ccc(F)cc1)c1cccnc1NCCc1ccccc1,-5.3,-3.9,22.2,-2.0,0.6,3.9
CN1CCN(Cc2cc(COCc3ccccc3)c3cccnc3c2O)CC1,3.2,47.2*,-8.1,0.9,-0.1,1.9
O=C(Cc1ccccc1)NCC(=O)OCc1cccc([N+](=O)[O-])c1,4.5,6.0,-26.9,37.7*,0.2,0.9
C/C(=C\C(=S)Nc1ccccc1)Nc1cccc2ccccc12,2.1,10.9,46.3*,3.5,0.3,1.3
N#Cc1ccc(NCC(=O)Nc2ccc(S(=O)(=O)N3CCCCC3)cc2)cc1,5.0,-32.7,-7.5,-6.9,-0.1,2.5
COc1ccc(OCCOC(=O)CNC(=O)c2ccc(F)cc2)cc1,-3.6,.,-5.0,0.0,0.1,1.5
N#Cc1c(N2CCN(c3ccc([N+](=O)[O-])cc3)CC2)[n+](=O)c2ccc(Cl)cc2n1[O-],-61.9,.,-20.1,-23.4,1.0,-9.8
Oc1ccc(Br)cc1C=Nc1ccc2c3c(cccc13)CC2,.,13.6,43.3*,7.3,-0.2,29.9
Cc1cc(C)nc(NC(=O)NC(=O)c2ccccc2)n1,3.9,-11.9,9.6,-2.8,0.1,3.5
COc1ccc(C(=O)C[C@@H]2OC3CCCCC3N2S(=O)(=O)c2ccc(C)cc2)cc1OC (some centres undefined),.,.,-59.9,-3.0,0.2,-3.6
CCN(CC(=O)Nc1ccc(OC)cc1)CC(=O)Nc1ccc(Br)cc1F,4.0,-14.7,0.5,2.9,0.0,-2.7
COc1ccccc1-c1nc(C#N)c(N2CCN(Cc3ccccc3)CC2)o1,-2.9,23.5,45.6*,-3.4,0.1,-1.1
COc1ccc(C(=O)c2ccc3oc(-c4ccc(OC)cc4)c(-c4ccc(O)cc4)c3c2)cc1,7.5,2.0,10.7,-8.7,-0.1,6.6
